# pIC50: −log10 of the molar value.
# Key:
# HeLa [1] = test: Selectivity index, ratio of IC50 for HEK cells to IC50 for human HeLa cells; type: functional
# Procedure, shortened: (§1)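 Selectivity index is IC50 in normal HEK cells divided by IC50 in the cancer cell line.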
# HEK293 [2] = test: Selectivity index, ratio of IC50 for HEK cells to IC50 for human MCF7 cells; type: functional; procedure, shortened: as §1
# HeLa [3] = test: Cytotoxicity against human HeLa cells after 72 hrs by MTT assay; type: functional, cell-based
# Procedure, shortened: (§2)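 Cells were seeded at 1×10⁴ per well and preincubated 18 h at 37 °C, 5% CO₂. They were then exposed to 1–256 μM for 72 h with DMSO ≤0.25%. MTT was added for 2 h and formazan was solubilized in extraction buffer before reading OD at 570 nm. IC50 is mean ± SD of three independent experiments. HEK is the normal-cell line; cancer lines were grown in DMEM with 10% serum.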
# MCF7 = test: Cytotoxicity against human MCF7 cells after 72 hrs by MTT assay; type: functional, cell-based; conditions: MCF7, 72 h; procedure, shortened: as §2
# HEK293 [4] = test: Selectivity index, ratio of IC50 for HEK cells to IC50 for human K562 cells; type: functional; procedure, shortened: as §1
# [5] = Cytotoxicity against HEK cells after 72 hrs by MTT assay; type: cell-based; conditions: Homo sapiens, HEK293, 72 h; procedure, shortened: as §2
# K562 = test: Cytotoxicity against human K562 cells after 72 hrs by MTT assay; type: functional, cell-based; conditions: K562, 72 h; procedure, shortened: as §2
# HeLa [6] = test: Cell cycle arrest in human HeLa cells assessed as accumulation at S phase at 4 uM after 48 hrs by propidium iodide staining-based flow cytometric analysis (reference value: 7%); type: functional
# HeLa [7] = test: Cell cycle arrest in human HeLa cells assessed as accumulation at G0 phase at 8 uM after 48 hrs by propidium iodide staining-based flow cytometric analysis (reference value: 3%); type: functional
# HeLa [8] = test: Cell cycle arrest in human HeLa cells assessed as accumulation at G1 phase at 8 uM after 48 hrs by propidium iodide staining-based flow cytometric analysis (reference value: 68%); type: functional
# HeLa [9] = test: Cell cycle arrest in human HeLa cells assessed as accumulation at G0/G1 phase at 4 uM after 48 hrs by propidium iodide staining-based flow cytometric analysis (reference value: 62%); type: functional
# HeLa [10] = test: Cell cycle arrest in human HeLa cells assessed as accumulation at S phase at 8 uM after 48 hrs by propidium iodide staining-based flow cytometric analysis (reference value: 10%); type: functional
# HeLa [11] = test: Cell cycle arrest in human HeLa cells assessed as accumulation at G2/M phase at 4 uM after 48 hrs by propidium iodide staining-based flow cytometric analysis (reference value: 31%); type: functional
# HeLa [12] = test: Cell cycle arrest in human HeLa cells assessed as accumulation at G2/M phase at 4 uM after 48 hrs by propidium iodide staining-based flow cytometric analysis (reference value: 19%)
Structure (SMILES),Ratio IC50 (HeLa [1]),Ratio IC50 (HEK293 [2]),pIC50 (HeLa [3]),pIC50 (MCF7),Ratio IC50 (HEK293 [4]),pIC50 [5],pIC50 (K562),Activity (HeLa [6]),Activity (HeLa [7]),Activity (HeLa [8]),Activity (HeLa [9]),Activity (HeLa [10]),Activity (HeLa [11]),Activity (HeLa [12])
CCCCCC(O)c1cn(Cc2ccccc2-n2c(C)nc3cc(OC)c(OC)cc3c2=O)nn1 (stereo not given),3,2.68,4.80,4.75,2.09,4.32,4.64,–,–,–,–,–,–,–
COc1cc2nc(C)n(-c3ccccc3Cn3cc(CO)nn3)c(=O)c2cc1OC,9.25,6.94,4.93,4.80,3.92,3.96,4.55,–,–,–,–,–,–,–
COc1ccc(-c2cn(Cc3ccccc3-n3c(C)nc4cc(OC)c(OC)cc4c3=O)nn2)cc1,6.06,5.15,4.93,4.86,3.2,4.14,4.65,–,–,–,–,–,–,–
COc1cc2nc(C)n(-c3ccccc3Cn3cc(-c4ccccn4)nn3)c(=O)c2cc1OC,23.84,13.54,4.98,4.73,12.11,3.60,4.68,7%,5%,69%,72%,7%,22%,19%
COc1cc2nc(C)n(-c3ccccc3Cn3cc(-c4ccc(-c5ccccc5)cc4)nn3)c(=O)c2cc1OC,5.01,6.78,4.85,4.98,3.16,4.15,4.65,–,–,–,–,–,–,–
COc1ccc2cc(-c3cn(Cc4ccccc4-n4c(C)nc5ccccc5c4=O)nn3)ccc2c1,20.5,20.41,5.06,5.06,9.11,3.75,4.71,5%,5%,72%,73%,5%,22%,17%
COc1cccc(-c2cn(Cc3ccccc3-n3c(C)nc4cc(OC)c(OC)cc4c3=O)nn2)c1,4.29,3.37,4.93,4.82,2.27,4.29,4.65,–,–,–,–,–,–,–
COc1ccc(-c2cn(Cc3ccccc3-n3c(C)nc4ccccc4c3=O)nn2)cc1,9.06,8.05,4.89,4.84,5.17,3.94,4.65,–,–,–,–,–,–,–
Cc1nc2ccccc2c(=O)n1-c1ccccc1Cn1cc(S)nn1,17.22,12.61,4.96,4.82,7.2,3.72,4.58,7%,4%,69%,71%,6%,22%,21%
COc1cc2nc(C)n(-c3ccccc3Cn3nnc4ncccc43)c(=O)c2cc1OC,6.64,4.25,4.93,4.73,4.01,4.10,4.71,–,–,–,–,–,–,–
CCCc1cn(Cc2ccccc2-n2c(C)nc3cc(OC)c(OC)cc3c2=O)nn1,5.58,5.13,4.88,4.84,3.3,4.13,4.65,–,–,–,–,–,–,–
COc1cc2nc(C)n(-c3ccccc3Cn3cc(CCO)nn3)c(=O)c2cc1OC,7.75,8.85,4.80,4.85,4.66,3.91,4.58,–,–,–,–,–,–,–
Cc1nc2ccccc2c(=O)n1-c1ccccc1Cn1ccnn1,4.62,4.97,4.78,4.82,3.39,4.12,4.65,–,–,–,–,–,–,–
COc1cc2nc(C)n(-c3ccccc3Cn3cc(-c4cccnc4)nn3)c(=O)c2cc1OC,4.07,5.3,4.88,4.99,2.7,4.27,4.70,–,–,–,–,–,–,–
COc1cc2nc(C)n(-c3ccccc3Cn3ccnn3)c(=O)c2cc1OC,7.77,4.13,4.90,4.63,3.4,4.01,4.54,–,–,–,–,–,–,–
CCCCCCc1cn(Cc2ccccc2-n2c(C)nc3cc(OC)c(OC)cc3c2=O)nn1,3.62,2.98,4.84,4.75,2.2,4.28,4.62,–,–,–,–,–,–,–
COc1cc2nc(C)n(-c3ccccc3Cn3cc(-c4ccc(C)cc4)nn3)c(=O)c2cc1OC,20.56,14.16,5.00,4.84,7.28,3.69,4.55,6%,5%,71%,72%,7%,22%,17%
COc1cc2nc(C)n(-c3ccccc3Cn3cc(-c4cccc(C)c4)nn3)c(=O)c2cc1OC,3.88,3.1,4.84,4.74,1.77,4.25,4.50,–,–,–,–,–,–,–
COc1ccc2cc(-c3cn(Cc4ccccc4-n4c(C)nc5cc(OC)c(OC)cc5c4=O)nn3)ccc2c1,4.65,3.74,4.84,4.74,2.42,4.17,4.55,–,–,–,–,–,–,–
COc1cc2nc(C)n(-c3ccccc3Cn3cc(-c4ccccc4)nn3)c(=O)c2cc1OC,4.66,6.96,4.86,5.04,2.5,4.19,4.59,–,–,–,–,–,–,–
COc1cc2nc(C)n(-c3ccccc3Cn3cc(-c4cc5ccccc5c5ccccc45)nn3)c(=O)c2cc1OC,6.95,6.72,4.89,4.88,3.47,4.05,4.59,–,–,–,–,–,–,–

# From ChEMBL document CHEMBL3414548, “Luotonin-A based quinazolinones cause apoptosis and senescence via HDAC inhibition and activation of tumor suppressor proteins in HeLa cells” (Eur J Med Chem, 2015)
